One series relates to A549 cells. Briefly: MTT cytotoxicity assay on A549 cells. The series is classed as cell-based, human. To be noted: peptide alone at 50 and 25 μg/mL, 24 h, n = 3. An outline of the steps: (§1)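 Peptide vectors, PEGylated or not, were added alone at a series of concentrations to A549 or HepG2 cells, followed by MTT read-out. Viability (%) was calculated from absorbance of treated cells relative to untreated cells. Data given as mean ± SEM (n = 3) and compared by one-way ANOVA with Tukey's post-hoc test.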
(In general: Formazan colour is commonly taken as a measure of viable cells.)

A further series has as its system EGFP and luciferase mRNA. Description: Gel retardation assay, vector-mRNA binding. As to conditions: agarose gel electrophoresis. A digest of the protocol: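 Test compounds (peptide vectors, with or without PEG) mixed with EGFP or luciferase mRNA at 0.5:1 to 15:1 (w/w) to form self-assemblies. Run on agarose gel in 1× TAE at 140 V for 40 min. Stained with GelRed and imaged under UV. Unbound mRNA served as control. Complete binding was taken as loss of the free mRNA band.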

For another series, the system named is HepG2 cells. Description: MTT cytotoxicity assay on HepG2 cells. The series is classed as cell-based, human. To be noted: peptide alone at 50 and 25 μg/mL, 24 h, n = 3. A digest of the protocol: as §1

On to “(PEG24)-KKALLAHALHLLA LLALHLAHALKKA-NH2 [PEG24LA, PEG24-LAH4-L1]”, for which the “cytotoxicity of peptide compared with non-PEGylated LA peptide” value in the series on A549 cells and in the series with HepG2 cells was “significantly lower” each time. Also, the “mRNA affinity compared with non-PEGylated LA peptide” value with EGFP and luciferase mRNA is on record as “comparable”.

Source of the values: article PMC10281356 (Drug Delivery, 2023).
